# Assay outcomes from PubChem BioAssay.
# FGF22 binding: shifts melting point of recombinant human FGF22; recombinant FGF22 thermal shift, SYPRO orange fluorescence; percent of sucrose octasulfate shift, DMSO zero; hit rate 1.5% among 340,000; activity (Tm shift, normalised), % at 9.99 µM;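 active = mean Tm shift, scaled 0 neutral to 100 positive control, at about 1.3% or above, every replicate too, limit read from the data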
# Target sequence (Q9HCT0 whole entry, looked up): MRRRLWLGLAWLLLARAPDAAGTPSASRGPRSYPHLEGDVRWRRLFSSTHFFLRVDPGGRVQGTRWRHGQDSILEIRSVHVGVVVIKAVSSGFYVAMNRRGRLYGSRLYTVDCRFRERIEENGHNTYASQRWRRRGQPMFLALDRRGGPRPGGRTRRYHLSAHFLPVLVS
# F508del corr: CFTR F508del correction in bronchial cells | hit rate 0.36% among 350,000 | CFBE cells, YFP halide quenching; stimulated with forskolin plus potentiator P3; % fluorescence drop versus neutral controls | activity (quench increase), % at 7.58 µM;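 active = mean added fluorescence quench of at least 8% versus neutral control, with both replicates also reaching 8%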;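 note: cells transiently co-express mutant CFTR-F508del with the halide-sensitive YFP; corrector assay measuring rescue of mutant channel to the surface after 24 h compound exposure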
# S100A4 inh HTS: S100A4-myosin IIA interaction inhibition. inhibition, % at 10.7 µM. P26447. S100A4/TAMRA-MyoIIA peptide fluorescence polarization. hit rate 0.14% among 360,000;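 active = mean inhibition of at least 70% across replicates, with every replicate also reaching that level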
# Target sequence (P26447 whole entry, looked up): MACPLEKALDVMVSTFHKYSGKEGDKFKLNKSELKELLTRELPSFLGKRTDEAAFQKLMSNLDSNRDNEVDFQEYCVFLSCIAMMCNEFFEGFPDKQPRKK
#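 Test system: S100A4 monomer protein; Medium: HEPES pH 7.2 with CaCl2, KCl, NaCl, DTT, Triton; Probe or stimulus: TAMRA-labelled myosin IIA heavy-chain peptide probe, 5 nM; Doses: one dose per compound; Times: polarization read 5 min after assay mix addition, stable 5–60 min; Benchmarks: neutral control DMSO, positive control TFP.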
# dFosB act-1: activators of mouse delta FosB homodimer. purified delta FosB, TAMRA-CDK5 oligo fluorescence polarization; percent of positive-control signal above neutral wells. activation, % at 25 µM. hit rate 0.99% among 340,000;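 active = mean activation above about 17%, with every replicate also reaching it, limit read from the data, passing the limit was not always enough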
# dFosB act-2: delta FosB (mouse) homodimer activation | purified delta FosB, TAMRA-CDK5 oligo fluorescence polarization; normalised: neutral wells 0, positive control 100 | shares compounds with dFosB act-1 | activation, % at 24.9 µM | AID 588690 | 2,400 tested, under 10 active;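 active = highest replicate activation at or above 34% and every replicate reaching that threshold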;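 note: higher polarization means more probe DNA bound by delta FosB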
# Hits are given with their value; . = inactive; / = no result shown; ! = not active in a repeat. Most compounds without a hit are left out; they make up all but 2.2% or so of the library.
SMILES,FGF22 binding,F508del corr,S100A4 inh HTS,dFosB act-1,dFosB act-2
O=C(NCC[C@@H]1CC[C@@H](NS(=O)(=O)c2ccccc2F)[C@@H](CO)O1)c1ccc(F)cc1,.,.,.,/,/
N#Cc1ccc(-c2ccc(OCC(=O)Nc3cccnc3)cc2)cc1,.,.,.,.,/
CN1CCN(S(=O)(=O)c2cccc(C(=O)Oc3ccc(C(C)(C)C)cc3)c2)CC1,.,.,.,23,.
Cc1cccc(CSc2nc3ccncc3n2CC(=O)Nc2cc(C)cc(C)c2)c1,.,.,.,33,.
Cc1nc(NC(=O)c2ccc(F)cc2)sc1C(=O)Nc1ccc2c(c1)CCC2,/,/,/,.,/
COc1ccc(S(=O)(=O)N[C@@H]2CC[C@@H](CC(=O)N3CCN(c4ccccc4)CC3)O[C@@H]2CO)cc1,.,.,.,/,/
O=C(NCc1ccc2c(c1)OCO2)C1CCN(S(=O)(=O)c2ccc(F)cc2)CC1,.,.,.,.,/
Cc1cc([N+](=O)[O-])ccc1NC(=O)Nc1ccc(F)cc1F,.,.,.,24.4,.
CCN(CC)CCNC(=S)Nc1ccc2nc(N3CCCC3)cc(C)c2c1,.,.,.,32.1,.
CN(C)CCCN(C(=O)c1ccc2c(c1)CCCC2)c1nc2cc3c(cc2s1)OCO3,.,.,.,26,.
COc1cccc(-c2nnn(CC(=O)Nc3cc(OC)c(NC(=O)c4ccco4)cc3OC)n2)c1,/,/,/,17,.
COc1cccc(NC(=O)Cn2nnc(C(=O)Nc3cc(Cl)ccc3OC)c2N)c1,.,.,.,38,.
COCC(=O)N[C@H]1CC[C@@H](CC(=O)N2CCCCC2)O[C@@H]1CO,.,.,.,/,/
O=S(=O)(Cc1ccccc1)c1ccccc1-c1nnc(-c2ccccc2)o1,/,/,/,32,.
C(=N\Nc1nc(Nc2ccccc2)nc(Nc2ccccc2)n1)/c1cccnc1,/,/,/,65,.
Cc1cc(C)c2nc3nc(C)c(C)cc3c(N)c2c1,.,.,.,26,.
O=C(C[C@@H]1CC[C@@H]2[C@H](COC[C@H](O)CN2Cc2cc(F)ccc2F)O1)N1CCc2ccccc2C1,.,.,.,/,/
C(=N\Nc1nc2ccccc2[nH]1)/c1ccc2c(c1)OCO2,.,.,.,.,/
Cc1ccc(C(=O)COC(=O)CNC(=O)CN2C(=O)c3ccccc3C2=O)cc1,/,/,/,.,/
CCCOc1ccc(-c2nnn(CC(=O)Nc3cccc(C(=O)OC)c3)n2)cc1,/,/,/,.,/
O=C(CSc1ncnc2c1oc1ccccc12)Nc1nc2ccccc2s1,.,.,.,33.3,.
O=C(COC(=O)c1ccccc1O)Nc1cccc2ccccc12,.,.,.,39,.
CCN(Cc1ccccc1)Cc1nc(CCc2ccccc2)no1,.,.,.,.,/
O=C(CN1CCCCCCC1)NC(=O)NC1CCCCC1,.,.,.,.,/
COc1ccc(S(=O)(=O)Nc2ccc3c(c2)C(=O)N([C@@H](C)CO)C[C@H](C)[C@@H](CN(C)Cc2ccccc2)O3)cc1,.,.,.,/,/
SMILES,FGF22 binding,F508del corr,S100A4 inh HTS,dFosB act-1,dFosB act-2
COC(=O)C[C@@H]1C=C[C@@H](NC(=O)c2ccccc2)[C@H](CO)O1,.,.,.,/,/
CCCN(CC(=O)Nc1ccc(F)c(F)c1F)C(=O)CCc1nc2ccccc2c(=O)[nH]1,.,.,.,40.1,.
COc1cccc(-c2ccc3n(c2=O)C[C@@H]2[C@@H](CO)[C@H](C(=O)N(C)C)[C@H]3N2Cc2cncnc2)c1,.,.,.,/,/
COc1ccc(CN(C)C[C@H]2Oc3c(NS(=O)(=O)c4ccc(OC)cc4)cccc3C(=O)N([C@@H](C)CO)C[C@@H]2C)cc1,.,.,.,/,/
COc1ccc(NC(=O)Nc2ccc3c(c2)C(=O)N([C@H](C)CO)C[C@@H](C)[C@@H](CN(C)C(=O)Nc2c(C)noc2C)O3)cc1,.,.,.,/,/
Cc1nnc(NC(=O)c2cccc(F)c2)s1,/,/,/,.,/
Cc1csc(NC(=O)CSc2nsc(SCC(=O)Nc3nc(C)cs3)c2C#N)n1,/,/,/,25,.
CCc1cccc(OCCOC(=O)CNS(=O)(=O)c2ccc(NC(C)=O)cc2)c1,.,.,.,56.1,.
